Source: PubChem BioAssay (several laboratories)
RAM inhibit = inhibitors of the yeast RAM network, primary screen, dse1pr::URA3 reporter, 5-FOA selection. S. cerevisiae dse1pr::URA3 reporter, 5-FOA growth OD615, 2 d; analog-sensitive cbk1-as2 kinase mutant strain. inhibition, % at 50 µM. 190,000 compounds, 1.8% hits;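 active = inhibition above a set limit, 3 SD over mean compound inhibition, cut at about 8.4% in these data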;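 note: inhibition rescues growth on 5-FOA so higher OD means more RAM inhibition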
Yeast life ext = compounds extending yeast replicative lifespan, primary screen, S. cerevisiae, OD615 | S. cerevisiae growth with nicotinamide; deaD strain in restrictive glucose medium | inhibition of the nicotinamide effect, % at 10 µM | 130,000 compounds, 0.68% hits | AID 775, 2007;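 active = inhibition above a set limit, placed 3 SD over the median of all compounds, cut at about 26% in these data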
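System: Modified budding yeast, DeaD strain | Buffer or medium: Restrictive glucose medium | Also added: 1.5 mM nicotinamide | Doses: 10 µM single point, 0.25% DMSO | Schedule: 48 h compound exposure at 30 °C, humidified | Detection: Absorbance at 615 nm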
Phagocyt inh = inhibitors of macrophage phagocytosis, primary screen, imaging, J774A.1 cells, IgG beads; J774A.1 macrophage IgG-bead phagocytosis; inhibition, % at 5 µM; 110,000 compounds, 0.07% hits; AID 1029, 2008;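 active = inhibition above the mean of the plate negative controls plus 5 SD, cut at about 13% in these data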;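 note: phagocytic index as fraction of beads internalized from green versus red external bead signal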
Yeast growth inh = growth inhibitors of yeast BB579 in restrictive medium, primary screen, yeast lifespan-shortening project, S. cerevisiae; OD615, 48 h; inhibition, % at 10 µM; 140,000 compounds, 0.51% hits;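 active = inhibition above a set limit, 3 SD over the mean compound inhibition, cut at about 44% in these data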
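System: DeaD yeast strain BB579; buffer or medium: CSMM-D dextrose restrictive medium; technique: OD at 615 nm; schedule: 4 h cell preincubation, 48 h compound exposure, 30 °C humidified; doses: single 10 µM dose; controls: amphotericin B 10 µg/mL, positive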
Of the large screens only hits and unclear results are named; the others gave an inactive call. Compounds with a hit are over-represented: about 2.7% of the library has one in this group of screens.

COc1cccc(-c2nn(C)c3sc(C(=O)NCc4ccc(C)o4)cc23)c1	RAM inhibit 10.6
COc1cc([N+](=O)[O-])cc2cc(C(=O)N3CCN=C3c3ccccc3)c(=O)oc12	RAM inhibit 8.9 (no result: Yeast life ext, Phagocyt inh, Yeast growth inh)
Cc1ccc2cc(/C=N/NC(=O)CN3CCCCC3)c(Cl)nc2c1	none (no result: Yeast life ext, Phagocyt inh, Yeast growth inh)
Cc1nnc2c(Oc3ccccc3)nc3ccccc3n12	none (no result: Phagocyt inh)
CC(=O)N1CCN(c2ccc(OC[C@H]3CO[C@](Cn4ccnc4)(c4ccc(Cl)cc4Cl)O3)cc2)CC1	Yeast growth inh 93.1 (no result: Phagocyt inh)
COc1cccc(NC(=O)c2ccc3c(c2)N(CC(=O)N2CCCCC2)C(=O)C(C)(C)O3)c1	RAM inhibit 8.8
Cc1cc(/C=N/n2cnnc2)c(C)n1-c1ccc(OCc2ccc(Cl)cc2Cl)cc1	Yeast growth inh 46
O=C1c2ccccc2NC(c2ccc(-c3ccc(Br)cc3)o2)N1O (configuration not stated)	Yeast growth inh 94
CCc1nnc(NC(=O)c2ccc3c(c2)C(=O)N(CC)C3=O)s1	none (no result: Yeast life ext, Phagocyt inh)
COc1ccccc1NC(=O)/C(=C/c1cccc([N+](=O)[O-])c1)c1ccccc1	RAM inhibit 11.0
CC(C1CC1)N(Cc1ccccc1)C(=S)Nc1cccc(C(F)(F)F)c1 (configuration not stated)	Yeast life ext 30.6
O=C(ON=C1CCN(S(=O)(=O)c2ccccc2)CC1)c1ccccc1	none (no result: Phagocyt inh)
COc1cccc(C(=O)Oc2cc(-c3ccccc3)no2)c1	Phagocyt inh 165
Cc1cccc2cc(C#N)c(NCCNC(=O)COc3ccccc3)nc12	RAM inhibit 10.2 (no result: Yeast life ext, Phagocyt inh, Yeast growth inh)
O=C(Nc1ccn(Cc2ccccc2F)n1)c1ccc(COc2cccc(Br)c2)cc1	RAM inhibit 11
CCCc1cc2c(cc1NC(=O)c1ccco1)OCO2	none (no result: Yeast life ext, Phagocyt inh, Yeast growth inh)
Cc1cccc(-c2noc(CN(C)S(=O)(=O)c3cc(Cl)ccc3Cl)n2)c1	RAM inhibit 8.6
O=C(c1ccc(C(F)(F)F)cc1)N1CCC(=O)N(C(COCc2ccc(Cl)cc2)Cc2ccccc2)CC1 (configuration not stated)	RAM inhibit 9.8 (no result: Phagocyt inh)
COc1ccc(/C=N/NC(=O)c2ccc(Cn3cc([N+](=O)[O-])cn3)o2)c(OC)c1C	RAM inhibit 9.5 (no result: Phagocyt inh)
CC(=O)N1C(=O)/C(=C2\SC(=S)N(NS(=O)(=O)c3ccc(C)cc3)C2=O)c2ccccc21	RAM inhibit 11 (no result: Yeast life ext, Phagocyt inh, Yeast growth inh)
CCn1c(=O)c(C(=O)NNS(=O)(=O)c2ccc(Cl)cc2)c(O)c2ccccc21	Yeast life ext 28
CCCC1=C/C(=C/c2ccc(-c3ccccc3OC)o2)C(=O)O1	none
COc1ccccc1N(CN1CCCC1=O)C(=O)c1ccccc1F	none
COc1cc2c(cc1NC(=O)CSc1nccn1C)oc1ccccc12	none
CCCCNC(=O)c1ccc(NC(C)=O)c(Cl)c1	none (no result: Yeast life ext, Phagocyt inh, Yeast growth inh)
COc1ccccc1N(CN1CCCC1=O)C(=O)c1c(F)cccc1F	Yeast life ext 103.3
Cc1ccc(C(=O)CCC(=O)Nc2cccc(C(F)(F)F)c2)cc1	none (no result: Phagocyt inh)
CCCCCCCNC(=O)C1CC(=O)N(C)C(=Nc2ccc(OC)cc2)S1 (configuration not stated)	RAM inhibit 9.3
COc1cccc(C(=O)CN2C(=O)C(C)(C)Oc3ccc(C(=O)N4CCCCCC4)cc32)c1	none
Cc1cccc(/C(N)=N/OC(=O)c2ccc(Cl)cc2Cl)c1	none
COc1ccc(OC)c(NC(=O)Cn2cc(C(=O)c3ccco3)c3ccccc32)c1	none
COc1ccc(N=C2SC(C(=O)Nc3ccc4c(c3)OCO4)CC(=O)N2C)cc1 (configuration not stated)	none
CC(NC(=O)CCC(=O)c1ccc(F)cc1)C1CC2CCC1C2 (configuration not stated)	none (no result: Yeast life ext, Phagocyt inh, Yeast growth inh)
COc1ccccc1OCCn1cc(C(=O)c2ccco2)c2ccccc21	RAM inhibit 8.8 (no result: Phagocyt inh)
CC1CCCCN1S(=O)(=O)c1ccc(C(=O)Nc2ccccc2-c2nc3ccccc3[nH]2)cc1 (configuration not stated)	none
Cc1ccc(C(=O)c2c(C)oc3c2C(=O)C(=O)c2ccccc2-3)cc1	Yeast growth inh 70 (no result: Phagocyt inh)
COc1ccc(-c2cc(=O)n(-c3nc4ccccc4[nH]3)[nH]2)cc1	Yeast growth inh 95.7
COc1cc(/C=C(/C#N)c2ccccc2F)ccc1OCc1ccccc1	RAM inhibit 10
CCCCCC1CC1C(=O)N/N=C/c1ccc(N(C)C)cc1 (configuration not stated)	Yeast life ext 42
COc1ccc(CNC(=O)c2c(O)c3cccc4c3n(c2=O)CCC4)cc1OC	Yeast life ext 34.1
Clc1cccc(CSc2nnc(-c3c[nH]c4ccccc34)o2)c1	RAM inhibit 10.1
